Reference: ChEMBL document CHEMBL1759959, “Synthesis and antitumor activity of 10-arylcamptothecin derivatives” (Bioorg Med Chem Lett, 2011)
The source made the active and inactive calls. The calls are words filed in the database; no cut-off is given here.

Assays:
HL-60 = experiment: Cytotoxicity against human HL60 cells after 3 days; format: functional, cell-based
How it was run: (§1)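 HL60 (leukaemia), A549 (lung) and BEL-7402 (liver) human tumour cells exposed to compounds for 3 days; viability read by MTT assay and SRB assay; IC50 (half-maximal inhibitory concentration) reported.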

A549 [1] = experiment: Cytotoxicity against human A549 cells after 3 days; format: functional, cell-based; how it was run: as §1
Bel-7402 = experiment: Cytotoxicity against human Bel7402 cells after 3 days; format: functional, cell-based; how it was run: as §1
A549 [2] = experiment: Cell cycle arrest in human A549 cells assessed as accumulation at S phase at 25 nM after 24 hrs by flow cytometry (reference value: 27.52%)
A549 [3] = experiment: Cell cycle arrest in human A549 cells assessed as accumulation at G2/M phase at 25 nM after 24 hrs by flow cytometry (reference value: 10.34%)
A549 [4] = experiment: Cell cycle arrest in human A549 cells assessed as accumulation at G0/G1 phase at 25 nM after 24 hrs by flow cytometry (reference value: 62.14%)
A549 [5] = experiment: Cell cycle arrest in human A549 cells assessed as accumulation at S phase at 12.5 uM after 24 hrs by flow cytometry (reference value: 27.52%); format: functional
A549 [6] = experiment: Cell cycle arrest in human A549 cells assessed as accumulation at G2/M phase at 12.5 uM after 24 hrs by flow cytometry (reference value: 10.34%); format: functional
A549 [7] = experiment: Cell cycle arrest in human A549 cells assessed as accumulation at G0/G1 phase at 50 uM after 24 hrs by flow cytometry (reference value: 62.14%); format: functional
A549 [8] = experiment: Cell cycle arrest in human A549 cells assessed as accumulation at S phase at 50 uM after 24 hrs by flow cytometry (reference value: 27.52%); format: functional
A549 [9] = experiment: Cell cycle arrest in human A549 cells assessed as accumulation at G2/M phase at 50 uM after 24 hrs by flow cytometry (reference value: 10.34%); format: functional
[10] = Chemical stability of the compound in phosphate saline buffer at pH 7.4 at 50 umol/L by HPLC analysis; format: physicochemical; conditions: pH 7.4, 50 µM
How it was run: (§2)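 Lactone stability followed by HPLC with fluorescence detection; drug at 50 μmol/L incubated at pH 7.4, 37 °C in PBS, PBS with human serum albumin, or human blood; each point mean of three determinations, uncertainty 10% or less.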

[11] = Chemical stability of the compound in phosphate saline buffer at pH 7.4 at 50 umol/L by HPLC analysis in presence of HAS; format: physicochemical; conditions: pH 7.4, 50 µM; how it was run: as §2
[12] = Chemical stability of the compound in phosphate saline buffer at pH 7.4 at 50 umol/L by HPLC analysis in presence of human blood; format: physicochemical; conditions: pH 7.4, 50 µM; how it was run: as §2
A549 [13] = experiment: Cell cycle arrest in human A549 cells assessed as accumulation at G0/G1 phase at 12.5 uM after 24 hrs by flow cytometry (reference value: 62.14%); format: functional
[14] = target: T1, DNA topoisomerase 1 (Homo sapiens) (UniProt P11387); experiment: Inhibition of topoisomerase 1-mediated relaxation of supercoiled pBR322 DNA at 6.25 to 100 uM after 30 mins by […]
T1 sequence (whole entry): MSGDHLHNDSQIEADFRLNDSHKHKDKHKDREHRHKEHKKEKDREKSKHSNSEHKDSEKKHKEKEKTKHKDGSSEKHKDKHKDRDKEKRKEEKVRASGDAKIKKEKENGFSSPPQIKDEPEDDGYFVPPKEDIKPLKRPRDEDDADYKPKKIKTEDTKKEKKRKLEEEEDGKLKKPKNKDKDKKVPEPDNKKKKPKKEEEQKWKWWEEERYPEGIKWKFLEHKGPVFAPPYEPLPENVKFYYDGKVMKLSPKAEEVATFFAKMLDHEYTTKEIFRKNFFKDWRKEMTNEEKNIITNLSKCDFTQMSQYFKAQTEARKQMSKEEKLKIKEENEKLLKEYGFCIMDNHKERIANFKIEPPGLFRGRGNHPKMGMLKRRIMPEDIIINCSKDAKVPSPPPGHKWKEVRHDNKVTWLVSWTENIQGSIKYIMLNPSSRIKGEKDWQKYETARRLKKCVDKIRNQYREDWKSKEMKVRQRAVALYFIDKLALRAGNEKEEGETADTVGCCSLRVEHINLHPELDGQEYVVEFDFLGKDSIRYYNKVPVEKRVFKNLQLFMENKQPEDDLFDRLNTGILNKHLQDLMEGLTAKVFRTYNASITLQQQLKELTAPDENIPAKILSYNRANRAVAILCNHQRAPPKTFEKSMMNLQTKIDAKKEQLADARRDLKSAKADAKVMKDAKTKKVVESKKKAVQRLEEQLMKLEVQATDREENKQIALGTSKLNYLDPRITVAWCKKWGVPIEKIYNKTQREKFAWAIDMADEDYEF
How it was run: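 Supercoiled pBR322 DNA incubated with topoisomerase I (1 unit) with or without drug, 37 °C, 30 min; stopped with 10% SDS; products resolved on 1% agarose gel, supercoiled versus relaxed bands scored; camptothecin as reference.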

Compound | IC50 (HL-60; Homo sapiens, HL-60, 72 h) | IC50 (A549 [1]; Homo sapiens, A549, 72 h) | IC50 (Bel-7402; Homo sapiens, Bel-7402, 72 h) | further results
CC[C@@]1(O)C(=O)OCc2c1cc1n(c2=O)Cc2cc3cc(-c4ccsc4)ccc3nc2-1 | 0.037 µM | 0.012 µM | 0.23 µM | –
CC[C@@]1(O)C(=O)OCc2c1cc1n(c2=O)Cc2cc3cc(-c4ccc(C(=O)OC)cc4)ccc3nc2-1 | 0.28 µM | 0.51 µM | 0.65 µM | –
CC[C@@]1(O)C(=O)OCc2c1cc1n(c2=O)Cc2cc3c(CN(C)C)c(O)ccc3nc2-1 [TOPOTECAN] | 0.052 µM | 0.071 µM | 0.47 µM | Activity (A549 [2]): 24.95%; Activity (A549 [3]): 35.02%; Activity (A549 [4]): 40.04%
CC[C@@]1(O)C(=O)OCc2c1cc1n(c2=O)Cc2cc3cc(-c4cccc(C(=O)OC)c4)ccc3nc2-1 | 0.049 µM | 0.023 µM | 5.12 µM | –
CC[C@@]1(O)C(=O)OCc2c1cc1n(c2=O)Cc2cc3cc(-c4ccc(N(C)C)cc4)ccc3nc2-1 | 2.88 µM | 2.68 µM | 36.5 µM | –
CC[C@@]1(O)C(=O)OCc2c1cc1n(c2=O)Cc2cc3cc(-c4cccc(N(C)C)c4)ccc3nc2-1 | 0.013 µM | 0.04 µM | 0.18 µM | –
CC[C@@]1(O)C(=O)OCc2c1cc1n(c2=O)Cc2cc3cc(-c4ccccc4N(C)C)ccc3nc2-1 | 0.16 µM | 0.23 µM | 1.53 µM | –
CC[C@@]1(O)C(=O)OCc2c1cc1n(c2=O)Cc2cc3cc(-c4ccncc4)ccc3nc2-1 [listing 1 of 2 here] | – | 0.067 µM | 0.42 µM | Activity (A549 [5]): 18.18%; Activity (A549 [6]): 22.22%; Activity (A549 [7]): 22.33%; Activity (A549 [8]): 14.24%; Activity (A549 [9]): 63.43%; IC50 (HL-60; hl-60): 0.009 µM; Stability [10]: Stable; Stability [11]: Stable; Stability [12]: Stable; Activity (A549 [13]): 59.61%; Activity (A549 [2]): 16.74%; Activity (A549 [3]): 38.41%; Activity (A549 [4]): 44.85%
CC[C@@]1(O)C(=O)OCc2c1cc1n(c2=O)Cc2cc3cc(-c4ccc(Cl)cc4)ccc3nc2-1 | 0.3 µM | 0.32 µM | 3.12 µM | –
CC[C@@]1(O)C(=O)OCc2c1cc1n(c2=O)Cc2cc3cc(-c4ccncc4)ccc3nc2-1.Cl | – | – | – | Activity (A549 [5]): 15.74%; Activity (A549 [6]): 28.07%; Activity (A549 [7]): 19.91%; Activity (A549 [8]): 0%; Activity (A549 [9]): 80.09%; IC50 (HL-60; hl-60): 0.021 µM; IC50 (A549 [1]; a549): 0.062 µM; IC50 (Bel-7402; bel-7402): 0.46 µM; Activity (A549 [13]): 56.19%; Activity (A549 [2]): 22%; Activity (A549 [3]): 46.71%; Activity (A549 [4]): 31.29%
CC[C@@]1(O)C(=O)OCc2c1cc1n(c2=O)Cc2cc3cc(-c4cccc(Cl)c4)ccc3nc2-1 | 0.1 µM | 0.067 µM | 0.93 µM | –
CC[C@@]1(O)C(=O)OCc2c1cc1n(c2=O)Cc2cc3cc(-c4cccnc4)ccc3nc2-1 | 0.032 µM | 0.068 µM | 0.38 µM | –
CC[C@@]1(O)C(=O)OCc2c1cc1n(c2=O)Cc2cc3cc(-c4ccc(C(=O)O)cc4)ccc3nc2-1 | 1.45 µM | 11.6 µM | 13.8 µM | –
CC[C@@]1(O)C(=O)OCc2c1cc1n(c2=O)Cc2cc3cc(-c4cnc5ccccc5c4)ccc3nc2-1 | 1.44 µM | 5.95 µM | 6.59 µM | –
CC[C@@]1(O)C(=O)OCc2c1cc1n(c2=O)Cc2cc3cc(-c4ccccc4Cl)ccc3nc2-1 | 0.59 µM | 1.12 µM | 2.46 µM | –
CC[C@@]1(O)C(=O)OCc2c1cc1n(c2=O)Cc2cc3cc(-c4ccc(OC)cc4)ccc3nc2-1 | 0.78 µM | 0.5 µM | 5.89 µM | –
CC[C@@]1(O)C(=O)OCc2c1cc1n(c2=O)Cc2cc3cc(-c4ccc(O)cc4)ccc3nc2-1 | 0.02 µM | 0.14 µM | 1.05 µM | –
CC[C@@]1(O)C(=O)OCc2c1cc1n(c2=O)Cc2cc3cc(-c4cccs4)ccc3nc2-1 | 0.048 µM | 0.01 µM | 0.08 µM | –
CC[C@@]1(O)C(=O)OCc2c1cc1n(c2=O)Cc2cc3cc(-c4ccncc4)ccc3nc2-1 [listing 2 of 2 here] | – | – | – | inhibition [14]: Active
